Laboratory results reported in ChEMBL document CHEMBL1158369, “Hansch analysis of substituted benzoic acid benzylidene/furan-2-yl-methylene hydrazides as antimicrobial agents” (Eur J Med Chem, 2009).

Tests used:
Staphylococcus aureus = experiment: Antibacterial activity against Staphylococcus aureus after 24 hrs by tube dilution method; assay type: functional
Summary of the method: (§1)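 Twofold serial dilutions of test and standard compounds in double strength nutrient broth (I.P.); tubes incubated at 37 °C for 24 h. Growth judged visually; MIC taken as lowest concentration with no visible turbidity.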

Aspergillus niger = experiment: Antifungal activity against Aspergillus niger after 7 days by tube dilution method; assay type: functional
Summary of the method: (§2)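 Twofold serial dilutions of test and standard compounds in Sabouraud dextrose broth (I.P.); C. albicans incubated 37 °C for 48 h, A. niger 25 °C for 7 d. Growth read visually; MIC is lowest concentration without visible growth.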

Candida albicans = experiment: Antifungal activity against Candida albicans after 48 hrs by tube dilution method; assay type: functional; summary of the method: as §2
Bacillus subtilis = experiment: Antibacterial activity against Bacillus subtilis after 24 hrs by tube dilution method; assay type: functional; summary of the method: as §1
[1] = Lipophilicity, log P of the compound; assay type: physicochemical; details: octanol/water
Escherichia coli = experiment: Antibacterial activity against Escherichia coli after 24 hrs by tube dilution method; assay type: functional; summary of the method: as §1

Structure (SMILES) | -logMIC (Staphylococcus aureus) | -logMIC (Aspergillus niger) | -logMIC (Candida albicans) | -logMIC (Bacillus subtilis) | logP [1] | -logMIC (Escherichia coli)
COc1ccc(/C=N/NC(=O)c2ccc(N)cc2)cc1OC | 1.94 | 1.9 | 1.68 | 2.29 | 2.14 | 2.49
Nc1ccc(C(=O)N/N=C/c2cccc([N+](=O)[O-])c2)cc1 | 1.98 | 1.8 | 1.66 | 2.29 | 2.6 | 2.56
COc1ccc(/C=N/NC(=O)c2ccc(Cl)cc2)cc1OC | 2.61 | 2.01 | 1.71 | 2.61 | 3.44 | 2.61
COc1ccc(/C=N/NC(=O)c2ccc(OC)c(OC)c2)cc1OC | 2.07 | 2.04 | 1.74 | 2.34 | 2.42 | 2.64
COc1ccc(/C=N/NC(=O)c2ccc(OC)c(OC)c2)cc1 | 2.17 | 1.68 | 1.68 | 2.58 | 3.39 | 2.58
COc1ccc(/C=N/NC(=O)c2cccc([N+](=O)[O-])c2)cc1OC | 2.05 | 1.75 | 1.64 | 2.28 | 2.87 | 2.63
COc1ccc(/C=N/NC(=O)c2ccccc2Br)cc1OC | 2.52 | 2.06 | 1.76 | 2.35 | 3.71 | 2.63
COc1ccc(/C=N/NC(=O)c2cc([N+](=O)[O-])cc([N+](=O)[O-])c2)cc1OC | 2.38 | 2.08 | 1.78 | 2.51 | 2.83 | 2.68
O=C(N/N=C/c1ccco1)c1cc([N+](=O)[O-])cc([N+](=O)[O-])c1 | 1.99 | 1.69 | 1.69 | 2.29 | 2.28 | 2.47
COc1ccc(C(=O)N/N=C/c2ccco2)cc1OC | 1.61 | 1.87 | 1.64 | 1.98 | 1.87 | 2.3
COc1ccc(/C=N/NC(=O)c2cc([N+](=O)[O-])cc([N+](=O)[O-])c2)cc1 | 2.2 | 1.8 | 1.74 | 2.42 | 3.08 | 2.64
Cc1ccc(C(=O)N/N=C/c2cccc([N+](=O)[O-])c2)cc1 | 2.14 | 1.85 | 1.59 | 2.4 | 3.85 | 2.47
Cc1ccc(C(=O)N/N=C/c2ccco2)cc1 |  |  |  |  | 2.84 | 
O=C(N/N=C/c1cccc([N+](=O)[O-])c1)c1cccc([N+](=O)[O-])c1 | 1.99 | 1.7 | 1.7 | 2.3 | 3.33 | 2.61
O=C(N/N=C/c1cccc([N+](=O)[O-])c1)c1ccc([N+](=O)[O-])cc1 | 1.99 | 1.7 | 1.7 | 2.09 | 3.33 | 2.61
OC(Cn1cncn1)(Cn1cncn1)c1ccc(F)cc1F [FLUCONAZOLE] |  | 2.64 | 2.64 |  |  | 
O=C(N/N=C/c1cccc([N+](=O)[O-])c1)c1ccccc1Br | 2.35 | 1.75 | 1.75 | 2.65 | 4.17 | 2.49
COc1ccc(/C=N/NC(=O)c2ccc(N)cc2)cc1 | 1.63 | 1.8 | 1.63 | 2.24 | 2.39 | 2.54
O=C(N/N=C/c1cccc([N+](=O)[O-])c1)c1ccc(Cl)cc1 | 2.59 | 1.69 | 1.69 | 2.59 | 3.9 | 2.59
COc1ccc(/C=N/NC(=O)c2ccc(C)cc2)cc1 | 2.24 | 1.88 | 1.63 | 2.32 | 3.64 | 2.54
COc1ccc(/C=N/NC(=O)c2ccc([N+](=O)[O-])cc2)cc1OC | 1.99 | 1.75 | 1.72 | 2.34 | 2.87 | 2.63
O=C(N/N=C/c1cccc([N+](=O)[O-])c1)c1cc([N+](=O)[O-])ccc1Cl | 2.65 | 1.59 | 1.75 | 2.65 | 3.85 | 2.65
COc1ccc(C(=O)N/N=C/c2cccc([N+](=O)[O-])c2)cc1OC | 2.05 | 1.72 | 1.66 | 2.33 | 2.87 | 2.63
COc1ccc(/C=N/NC(=O)c2cc([N+](=O)[O-])ccc2Cl)cc1OC | 2.67 | 1.95 | 1.76 | 2.62 | 3.39 | 2.67
COc1ccc(/C=N/NC(=O)c2ccc(C)cc2)cc1OC | 2.17 | 1.75 | 1.68 | 2.58 | 3.39 | 2.58
CCn1cc(C(=O)O)c(=O)c2cc(F)c(N3CCNCC3)cc21 [NORFLOXACIN] | 2.61 |  |  | 2.61 |  | 2.61
COc1ccc(/C=N/NC(=O)c2ccc([N+](=O)[O-])cc2)cc1 | 1.68 | 1.98 | 1.62 | 2.25 | 3.13 | 2.56
